Consider 13 compounds from ChEMBL document CHEMBL3871269, “Conjugates of podophyllotoxin and norcantharidin as dual inhibitors of topoisomeraseⅡ and protein phosphatase 2A” (Eur J Med Chem, 2016).

What is called logP is the decadic logarithm of the partition coefficient of the neutral form, usually between octanol and water. A word on the IC50: it is the midpoint of a concentration-inhibition curve.

Active and inactive are the calls of the source. The rule behind the calls is not given here. Where only a bound is given, the exact number is not on record here.

Data set [1] can be described thus: Octanol-water partition coefficient, log P of the compound. Type of data set: physicochemical. Summed up:
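Partition coefficient P = compound concentration in 1-octanol / compound concentration in water.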

Data set [2] is described as follows: Cytotoxicity against human HCT8 cells measured after 48 hrs by MTT assay. The note with it: HCT-8, 48 h. In kind it is functional, cell-based. Summed up: (§1)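 MTT growth assay; cells seeded at 5×10³/well in RPMI1640 with 10% heat-inactivated FBS, attached 4–6 h, then exposed to five concentrations (0.01–100 μM, compounds dissolved in saline) for 48 h at 37 °C, 5% CO₂. MTT added for 4 h, formazan dissolved in DMSO, absorbance read at 490 nm. IC50 taken from log plot of percent of control versus concentration; means ± SD of triplicate experiments.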

A short description of data set [3]: Cytotoxicity against human A549 cells measured after 48 hrs by MTT assay. In kind it is functional, cell-based. The following applies: A549, 48 h. The gist of the method: as §1
Data set [4] is described as follows: Cytotoxicity against human HeLa cells measured after 48 hrs by MTT assay. In kind it is functional, cell-based. Summed up: as §1
(In general: Tetrazolium assays rely on reduction of a dye to a coloured formazan, in cell work by metabolically active cells.)

Data set [5] can be described thus: Cytotoxicity against human HepG2 cells measured after 48 hrs by MTT assay. In kind it is functional, cell-based. The note with it: HepG2, 48 h. The gist of the method: as §1
The nature of data set [6]: Inhibition of human RBC PP2A assessed as reduction in free phosphate ion release using Lys-Arg-pThr-Ile-Arg as substrate preincubated for 10 mins followed by substrate addition measured after 60 mins by malachite green method. The gist of the method:
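Purified PP2A (0.6 mU/well) preincubated with inhibitor 10 min at 37 °C. Reaction started with 200 μM Lys-Arg-pThr-Ile-Arg in 50 mM Tris-HCl pH 7.0, 100 μM CaCl₂; 60 min at room temperature. Released phosphate read by malachite green at 650 nm after 10 min; enzyme-plus-buffer blanks. IC50 from dose–response; mean of three independent experiments in duplicate.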

Data set [7] can be described thus: Cytotoxicity against human WI38 cells measured after 48 hrs by MTT assay. Type of data set: toxicity, cell-based, WI-38. The gist of the method: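 MTT growth inhibition in WI-38 lung fibroblasts. Cells seeded at 5×10³/well in RPMI1640 with 10% heat-inactivated FBS, attached 4–6 h, then exposed 48 h at 37 °C, 5% CO₂ to five concentrations (0.01–100 μM, saline-dissolved). MTT 4 h, DMSO solubilisation, A490. IC50 from log plot of percent control vs concentration; triplicate, mean ± SD.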

For another data set, the species on record is Homo sapiens. The data set can be described thus: Inhibition of human topoisomerase-2 catalytic activity assessed as reduction in pBR322 supercoiled DNA relaxation at 100 uM measured after 60 mins by ethidium bromide staining agarose gel electrophoresis. Summed up: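 Kit-based relaxation assay: supercoiled pBR322 plasmid DNA (250 ng/μL) with topoisomerase II (4 units) in kit assay buffer, 20 μL final, 60 min at 37 °C. Reaction stopped with 10% SDS, proteinase K treated, chloroform/isoamyl alcohol (24:1) extracted. Products resolved on 1% agarose in TAE (pH 8.0), ethidium bromide stained. Test concentrations 50 and 100 μM.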

Regarding `COc1cc([C@@H]2c3cc4c(cc3[C@@H](NC(=O)CN3C(=O)C5C6CCC(O6)C5C3=O)[C@H]3COC(=O)[C@H]23)OCO4)cc(OC)c1O` (some centres not stated), the logP in data set [1] (read-out: logP) is 0.13. For the same compound, the IC50 in data set [2] came out at 17.1 µM; in data set [3] it was 5.47 µM; in data set [4], 1.65 µM; in data set [5], 0.14 µM; in data set [6], 0.68 µM. This compound gave a half-inhibitory concentration (IC50) at 48 h in data set [7] of 33.5 µM.

With `COc1cc([C@@H]2c3cc4c(cc3[C@@H](NC(=O)[C@H](c3ccccc3)N3C(=O)C5C6CCC(O6)C5C3=O)[C@H]3COC(=O)[C@H]23)OCO4)cc(OC)c1O` (some centres not stated), the logP in data set [1] (read-out: logP) was determined as 1.99. Also, the concentration for half-maximal inhibition (IC50) in data set [2] is 15.3 µM; in data set [3] it was 7.03 µM; in data set [4], 28.5 µM; in data set [5], 1.98 µM; in data set [6] it was more than 100 µM. In data set [7], this compound came in with an IC50 at 48 h of 26.7 µM.

On to `COc1cc([C@@H]2c3cc4c(cc3[C@@H](NC(=O)[C@H](Cc3ccccc3)N3C(=O)C5C6CCC(O6)C5C3=O)[C@H]3COC(=O)[C@H]23)OCO4)cc(OC)c1O` (some centres not stated), for which the logP in data set [1] (read-out: logP) stood at 2.27. Further, the IC50 is 11.6 µM in data set [2]; 14.1 µM in data set [3]; 16 µM in data set [4]; 5.53 µM in data set [5]; more than 100 µM in data set [6]. Moreover, inhibition in data set [7] was half-maximal at 29.6 µM (IC50 at 48 h).

On to `COc1cc([C@@H]2c3cc4c(cc3[C@@H](NC(=O)[C@H](CC(C)C)N3C(=O)C5C6CCC(O6)C5C3=O)[C@H]3COC(=O)[C@H]23)OCO4)cc(OC)c1O` (some centres not stated), for which the logP in data set [1] (read-out: logP) amounted to 1.83. Also, the IC50 in data set [2] is 21.4 µM; in data set [3] it was 8.11 µM; in data set [4], more than 100 µM; in data set [5], 10.5 µM; in data set [6], more than 100 µM. Further, in data set [7], half-maximal inhibition (IC50 at 48 h) required 21.9 µM.

`COc1cc([C@@H]2c3cc4c(cc3[C@@H](NC(=O)c3ccc(N5C(=O)C6C7CCC(O7)C6C5=O)cc3)[C@H]3COC(=O)[C@H]23)OCO4)cc(OC)c1O` (some centres not stated): the logP in data set [1] (read-out: logP) was determined as 2.06. Also, the IC50 in data set [2] worked out at 3.12 µM; in data set [3] it was 3.42 µM; in data set [4], 2.61 µM; in data set [5], 0.1 µM; in data set [6], 3.63 µM. Also, the IC50 at 48 h in data set [7] stood at 46.5 µM.

In data set [1], `COc1cc([C@@H]2c3cc4c(cc3[C@@H](O[C@@H]3O[C@@H]5CO[C@@H](C)O[C@H]5[C@H](O)[C@H]3O)[C@H]3COC(=O)[C@H]23)OCO4)cc(OC)c1O` [ETOPOSIDE] registered a logP of 2.74. For the same compound, the IC50 in data set [2] came out at 10 µM; in data set [3], 29.7 µM; in data set [4], 13.5 µM; in data set [5], 5.21 µM. Besides, the inhibition result in the data set filed under Homo sapiens was “Active”. In data set [7], this compound gave an IC50 at 48 h of 17.6 µM.

Regarding `COc1cc([C@@H]2c3cc4c(cc3[C@@H](NC(=O)CCN3C(=O)C5C6CCC(O6)C5C3=O)[C@H]3COC(=O)[C@H]23)OCO4)cc(OC)c1O` (some centres not stated), the logP in data set [1] (read-out: logP) came to 0.41. Also, the IC50 turned out to be 17.2 µM in data set [2]; 6.21 µM in data set [3]; 10.8 µM in data set [4]; 8.42 µM in data set [5]; 9.52 µM in data set [6]. Moreover, the IC50 at 48 h in data set [7] is more than 100 µM.

Turning to `CC[C@H](C)[C@@H](C(=O)N[C@@H]1c2cc3c(cc2[C@@H](c2cc(OC)c(O)c(OC)c2)[C@H]2C(=O)OC[C@@H]21)OCO3)N1C(=O)C2C3CCC(O3)C2C1=O` (some centres not stated), in data set [1] (read-out: logP), the logP stood at 1.91. Further, the IC50 in data set [2] turned out to be 23.6 µM; in data set [3], 10.1 µM; in data set [4], 2.52 µM; in data set [5] it was 3.21 µM; in data set [6], 75.7 µM. Moreover, the IC50 at 48 h in data set [7] came out at 65.2 µM.

On to `COc1cc([C@@H]2c3cc4c(cc3[C@@H](NC(=O)[C@H](CCSC)N3C(=O)C5C6CCC(O6)C5C3=O)[C@H]3COC(=O)[C@H]23)OCO4)cc(OC)c1O` (some centres not stated), for which the logP in data set [1] (read-out: logP) worked out at 0.93. Besides, the IC50 came to 12.3 µM in data set [2]; 6.12 µM in data set [3]; 2.82 µM in data set [4]; 7.04 µM in data set [5]; 1.29 µM in data set [6]. The same compound came in with an IC50 at 48 h in data set [7] of 30.4 µM.

For `COc1cc([C@@H]2c3cc4c(cc3[C@@H](NC(=O)[C@H](C)N3C(=O)C5C6CCC(O6)C5C3=O)[C@H]3COC(=O)[C@H]23)OCO4)cc(OC)c1O` (some centres not stated), the logP in data set [1] (read-out: logP) was 0.62. In addition, the IC50 in data set [2] was 16.9 µM; in data set [3] it was 44.5 µM; in data set [4], 15.1 µM; in data set [5] it was 13.7 µM; in data set [6] it was more than 100 µM. In data set [7], this compound displayed a concentration for half-maximal inhibition (IC50) at 48 h of 35.6 µM.

On to `O=C1OC(=O)C2C3CCC(O3)C12` (configuration not stated) [DEMETHYL-CANTHARIDIN], for which the IC50 was determined as 12.2 µM in data set [3] and 0.48 µM in data set [6]. The same compound displayed an IC50 at 48 h in data set [7] of 26.7 µM.

Turning to `COc1cc([C@@H]2c3cc4c(cc3[C@@H](NC(=O)[C@H](Cc3cc5ccccc5[nH]3)N3C(=O)C5C6CCC(O6)C5C3=O)[C@H]3COC(=O)[C@H]23)OCO4)cc(OC)c1O` (some centres not stated), in data set [1] (read-out: logP), the log partition coefficient (logP) was determined as 1.69. Also, the IC50 in data set [2] was 15.2 µM; in data set [3], 12 µM; in data set [4], 2.35 µM; in data set [5], 6.84 µM; in data set [6], 58.3 µM. For the same compound, the IC50 at 48 h in data set [7] stood at 72.4 µM.

As for `COc1cc([C@@H]2c3cc4c(cc3[C@@H](NC(=O)[C@H](C(C)C)N3C(=O)C5C6CCC(O6)C5C3=O)[C@H]3COC(=O)[C@H]23)OCO4)cc(OC)c1O` (some centres not stated), the logP in data set [1] (read-out: logP) worked out at 1.48. Besides, the IC50 in data set [2] came out at 7.81 µM; in data set [3] it was 6.73 µM; in data set [4], 8.3 µM; in data set [5], 1.62 µM; in data set [6], 1.12 µM. Inhibition in data set [7] was half-maximal at 44.4 µM (IC50 at 48 h).
